Test results reported in ChEMBL document CHEMBL4043283, “Discovery and Preclinical Development of IIIM-290, an Orally Active Potent Cyclin-Dependent Kinase Inhibitor” (J Med Chem, 2018).
≈ marks a conversion by molar mass, not a printed value.

Columns and labels:
[1] = target: CDK2/Cyclin A2 (Homo sapiens) (UniProt P24941+P20248); test: Inhibition of CDK2/cyclin A (unknown origin) at 0.5 uM using histone H1 as substrate after 30 mins in presence of [33P]-gamma-ATP by filter binding assay relative to control; assay type: protein-complex assay
PC-3 = test: Growth inhibition of human PC3 cells at 10 uM after 48 hrs by MTT assay relative to control; assay type: functional; conditions: PC-3, 48 h, read-out: GI
In short: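 Single-concentration primary screen at 10 μM by MTT assay. Cells were NCI-sourced cancer lines grown in appropriate medium at 37 °C, 95% humidity, 5% CO2. Growth inhibition is expressed relative to control.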

CDK4/Cyclin D3 = CDK4/Cyclin D3 (Homo sapiens, UniProt P11802); test: Inhibition of CDK4/cyclin D3 (unknown origin) after 30 mins in presence of [33P]-gamma-ATP by filter binding assay; assay type: protein-complex assay
Sequence of CDK4/Cyclin D3 (P11802 whole entry): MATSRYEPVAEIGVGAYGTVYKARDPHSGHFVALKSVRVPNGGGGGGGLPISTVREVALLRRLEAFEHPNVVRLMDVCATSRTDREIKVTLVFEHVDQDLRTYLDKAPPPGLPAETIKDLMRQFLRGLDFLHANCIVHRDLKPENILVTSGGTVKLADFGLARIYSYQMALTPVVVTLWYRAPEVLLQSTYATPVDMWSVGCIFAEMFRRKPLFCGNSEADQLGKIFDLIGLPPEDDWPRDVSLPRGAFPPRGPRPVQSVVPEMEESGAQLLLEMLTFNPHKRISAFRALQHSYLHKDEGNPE
Sequence of CDK4/Cyclin D3 (P30281 whole entry, further chain): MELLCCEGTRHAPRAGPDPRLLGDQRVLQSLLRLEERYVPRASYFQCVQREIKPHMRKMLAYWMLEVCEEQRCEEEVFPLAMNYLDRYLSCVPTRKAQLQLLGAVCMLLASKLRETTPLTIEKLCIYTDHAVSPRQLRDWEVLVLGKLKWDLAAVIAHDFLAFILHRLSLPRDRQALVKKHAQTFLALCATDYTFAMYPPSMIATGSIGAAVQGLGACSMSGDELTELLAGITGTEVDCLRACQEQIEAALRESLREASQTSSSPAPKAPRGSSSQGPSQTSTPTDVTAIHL

[2] = target: T1, Cyclin-dependent kinase 5/CDK5 activator 1 (Homo sapiens, UniProt Q00535); test: Inhibition of CDK5/cyclin p25 (unknown origin) after 30 mins in presence of [33P]-gamma-ATP by filter binding assay; assay type: protein-complex assay
T1 sequence (Q00535 whole entry): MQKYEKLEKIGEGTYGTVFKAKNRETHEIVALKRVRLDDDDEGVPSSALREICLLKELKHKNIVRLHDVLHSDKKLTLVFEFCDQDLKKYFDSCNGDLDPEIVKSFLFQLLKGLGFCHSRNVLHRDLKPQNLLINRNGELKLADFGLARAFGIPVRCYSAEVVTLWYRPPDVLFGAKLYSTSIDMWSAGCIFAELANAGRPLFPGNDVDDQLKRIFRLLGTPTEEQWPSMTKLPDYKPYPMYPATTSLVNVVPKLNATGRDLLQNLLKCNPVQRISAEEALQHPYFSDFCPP
T1 sequence (Q15078 whole entry, further chain): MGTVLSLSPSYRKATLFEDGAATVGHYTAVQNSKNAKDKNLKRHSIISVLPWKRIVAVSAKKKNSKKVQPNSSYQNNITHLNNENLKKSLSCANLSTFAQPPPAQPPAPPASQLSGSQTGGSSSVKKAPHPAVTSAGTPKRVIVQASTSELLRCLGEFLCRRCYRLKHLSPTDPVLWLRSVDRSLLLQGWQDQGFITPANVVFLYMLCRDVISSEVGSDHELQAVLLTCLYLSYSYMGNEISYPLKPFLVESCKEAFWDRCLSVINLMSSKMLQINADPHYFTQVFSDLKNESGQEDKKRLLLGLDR

[3] = target: T1, Cyclin-dependent kinase 5/CDK5 activator 1; test: Inhibition of CDK5/cyclin p35 (unknown origin) after 30 mins in presence of [33P]-gamma-ATP by filter binding assay; assay type: protein-complex assay
[4] = system: Tyrosine-protein kinase ABL1 (Homo sapiens), P00519 [E255K]; test: Inhibition of phosphorylated partial length human ABL1 E255K mutant expressed in mammalian expression system at 0.5 uM by KINOMEscan method relative to control
Sequence of Tyrosine-protein kinase ABL1 (Homo sapiens), P00519 [E255K] (P00519 whole entry E255K): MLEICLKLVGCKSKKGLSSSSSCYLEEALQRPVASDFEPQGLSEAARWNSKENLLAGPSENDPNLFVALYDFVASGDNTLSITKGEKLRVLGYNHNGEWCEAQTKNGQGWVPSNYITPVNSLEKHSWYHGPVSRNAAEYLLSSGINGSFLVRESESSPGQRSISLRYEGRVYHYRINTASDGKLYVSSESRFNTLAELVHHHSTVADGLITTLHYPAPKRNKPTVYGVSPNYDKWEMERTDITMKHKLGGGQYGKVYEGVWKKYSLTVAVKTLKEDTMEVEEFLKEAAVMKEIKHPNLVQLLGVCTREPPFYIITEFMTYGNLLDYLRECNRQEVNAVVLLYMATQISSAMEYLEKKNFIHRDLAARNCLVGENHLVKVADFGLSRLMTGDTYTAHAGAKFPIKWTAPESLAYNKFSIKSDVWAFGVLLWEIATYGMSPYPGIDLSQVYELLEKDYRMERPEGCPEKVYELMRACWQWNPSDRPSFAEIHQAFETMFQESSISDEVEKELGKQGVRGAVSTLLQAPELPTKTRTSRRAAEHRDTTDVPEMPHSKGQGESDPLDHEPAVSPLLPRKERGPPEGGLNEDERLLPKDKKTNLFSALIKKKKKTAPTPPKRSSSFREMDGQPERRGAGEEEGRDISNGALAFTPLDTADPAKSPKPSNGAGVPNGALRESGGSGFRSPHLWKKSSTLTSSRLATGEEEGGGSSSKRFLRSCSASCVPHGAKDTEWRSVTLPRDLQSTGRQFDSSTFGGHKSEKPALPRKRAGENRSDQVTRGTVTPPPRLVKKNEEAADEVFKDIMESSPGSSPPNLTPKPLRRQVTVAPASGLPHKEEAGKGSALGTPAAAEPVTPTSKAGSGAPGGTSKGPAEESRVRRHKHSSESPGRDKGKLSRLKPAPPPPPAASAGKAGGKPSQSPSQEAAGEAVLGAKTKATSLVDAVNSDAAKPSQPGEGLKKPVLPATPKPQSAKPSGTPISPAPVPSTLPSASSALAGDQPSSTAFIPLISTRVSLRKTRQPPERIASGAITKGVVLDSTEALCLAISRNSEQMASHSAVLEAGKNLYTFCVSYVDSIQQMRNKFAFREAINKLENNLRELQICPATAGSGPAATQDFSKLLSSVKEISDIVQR
In short: (§1)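 Competition binding screen (KINOMEscan) at 0.5 μM; primary binding read out as % of control, lower values indicating stronger interaction.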

[5] = target: Tyrosine-protein kinase Blk (Homo sapiens) (UniProt P51451); test: Inhibition of partial length wild type human BLK expressed in bacterial expression system at 0.5 uM by KINOMEscan method relative to control; in short: as §1
Sequence of Tyrosine-protein kinase Blk (Homo sapiens) (P51451 2-505 limits assumed): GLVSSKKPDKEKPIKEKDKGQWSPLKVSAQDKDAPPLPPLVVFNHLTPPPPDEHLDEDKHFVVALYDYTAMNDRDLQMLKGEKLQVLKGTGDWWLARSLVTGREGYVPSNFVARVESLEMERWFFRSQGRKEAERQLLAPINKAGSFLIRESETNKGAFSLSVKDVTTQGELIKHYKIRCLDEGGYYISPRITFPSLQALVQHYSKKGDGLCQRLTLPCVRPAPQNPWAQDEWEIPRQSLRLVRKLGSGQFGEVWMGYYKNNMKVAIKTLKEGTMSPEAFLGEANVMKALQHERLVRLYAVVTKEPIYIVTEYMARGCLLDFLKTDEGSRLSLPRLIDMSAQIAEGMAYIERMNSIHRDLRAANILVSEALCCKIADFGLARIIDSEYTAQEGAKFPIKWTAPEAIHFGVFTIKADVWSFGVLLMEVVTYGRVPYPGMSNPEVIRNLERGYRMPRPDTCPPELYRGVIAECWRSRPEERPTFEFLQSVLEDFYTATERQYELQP

[6] = target: Cyclin-dependent kinase 4/cyclin D1 (Homo sapiens) (UniProt P11802+P24385); test: Inhibition of full length wild type human CDK4/cyclin D1 expressed in mammalian expression system at 0.5 uM by KINOMEscan method relative to control; in short: as §1
[7] = target: Serine/threonine-protein kinase ICK (Homo sapiens) (UniProt Q9UPZ9); test: Inhibition of partial length wild type human ICK expressed in mammalian expression system at 0.5 uM by KINOMEscan method relative to control; in short: as §1
Sequence of Serine/threonine-protein kinase ICK (Homo sapiens) (Q9UPZ9 whole entry): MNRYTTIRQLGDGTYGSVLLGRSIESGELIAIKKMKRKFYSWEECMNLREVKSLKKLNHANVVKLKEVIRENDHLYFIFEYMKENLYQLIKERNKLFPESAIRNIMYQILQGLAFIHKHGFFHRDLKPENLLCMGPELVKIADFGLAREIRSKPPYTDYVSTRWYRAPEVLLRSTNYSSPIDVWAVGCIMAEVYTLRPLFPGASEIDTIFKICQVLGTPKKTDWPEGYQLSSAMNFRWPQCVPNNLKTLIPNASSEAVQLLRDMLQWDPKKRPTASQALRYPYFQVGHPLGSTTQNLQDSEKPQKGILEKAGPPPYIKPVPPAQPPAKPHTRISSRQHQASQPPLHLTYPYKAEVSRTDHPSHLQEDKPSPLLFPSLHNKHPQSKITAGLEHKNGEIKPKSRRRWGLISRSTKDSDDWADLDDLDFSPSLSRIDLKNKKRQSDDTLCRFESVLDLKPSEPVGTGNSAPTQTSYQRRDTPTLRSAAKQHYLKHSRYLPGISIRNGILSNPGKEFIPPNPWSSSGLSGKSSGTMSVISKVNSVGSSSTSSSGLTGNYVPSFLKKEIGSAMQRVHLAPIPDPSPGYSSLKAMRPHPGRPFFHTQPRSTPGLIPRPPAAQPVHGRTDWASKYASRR

[8] = target: Dual specificity mitogen-activated protein kinase kinase 5 (Homo sapiens) (UniProt Q13163); test: Inhibition of partial length wild type human MEK5 expressed in mammalian expression system at 0.5 uM by KINOMEscan method relative to control; in short: as §1
Sequence of Dual specificity mitogen-activated protein kinase kinase 5 (Homo sapiens) (Q13163 whole entry): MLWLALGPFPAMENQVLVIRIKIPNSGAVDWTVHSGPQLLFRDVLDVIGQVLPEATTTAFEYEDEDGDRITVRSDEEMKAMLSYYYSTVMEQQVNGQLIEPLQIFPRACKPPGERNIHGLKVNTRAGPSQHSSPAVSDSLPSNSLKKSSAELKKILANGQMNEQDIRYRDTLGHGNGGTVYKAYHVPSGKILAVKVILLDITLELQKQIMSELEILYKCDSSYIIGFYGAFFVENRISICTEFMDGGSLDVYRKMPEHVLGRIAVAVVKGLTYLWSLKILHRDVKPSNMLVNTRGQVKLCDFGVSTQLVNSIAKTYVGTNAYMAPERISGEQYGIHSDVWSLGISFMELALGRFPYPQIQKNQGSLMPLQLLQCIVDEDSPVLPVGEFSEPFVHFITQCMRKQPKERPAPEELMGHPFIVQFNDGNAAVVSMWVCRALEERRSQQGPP

MOLT-4 = test: Growth inhibition of human MOLT4 cells after 48 hrs by MTT assay; assay type: functional; conditions: MOLT-4, 48 h
In short: (§2)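 Cancer cell lines sourced from the National Cancer Institute (USA). Cells kept in appropriate growth medium at 37 °C, 95% humidity, 5% CO2. Antiproliferation read by tetrazolium (MTT) assay. GI50 values were determined only for compounds selected after an initial single-concentration screen.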

COLO 205 = test: Growth inhibition of human COLO205 cells after 48 hrs by MTT assay; assay type: functional; conditions: COLO 205, 48 h; in short: as §2
MIA PaCa-2 = test: Induction of apoptosis in human MIAPaCa2 cells assessed as caspase-7 cleavage by Western blot method; assay type: functional, cell-based
In short: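 Lysate protein quantified against a BSA standard; 70 μg resolved by SDS-PAGE, transferred to PVDF overnight at 4 °C, 30 V; blocked 1 h in 5% nonfat milk/TBST; primary antibodies 2–4 h, HRP anti-mouse secondary 1 h; ECL detection on X-ray film.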

[9] = Thermodynamic equilibrium solubility of compound in PBS at pH 7.4 after 5 hrs by shake flask method; assay type: physicochemical; conditions: read-out: Therm_solubility
[10] = Protein binding in mouse plasma at 3 uM after 5 hrs by equilibrium dialysis method; assay type: ADME, cell-free; conditions: read-out: PPB (converted)
[11] = Half life in rat liver microsomes at 100 uM after 30 mins by LC-MS/MS analysis; assay type: ADME, microsome
In short: (§3)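 Parent loss followed over time to give half-life, with NADPH as cofactor for microsomal phase I metabolism.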

[12] = Half life in human liver microsomes at 100 uM after 30 mins by LC-MS/MS analysis; assay type: ADME, microsome
[13] = Intrinsic clearance in mouse liver microsomes assessed per mg of protein at 100 uM after 30 mins by LC-MS/MS analysis; assay type: ADME, microsome; conditions: read-out: CLH
[14] = Half life in rat hepatocytes at 3 uM after 180 mins by LC-MS/MS analysis; assay type: ADME, cell-based, Hepatocyte
[15] = Intrinsic clearance in dog hepatocytes assessed per million cells at 3 uM after 180 mins by LC-MS/MS analysis; assay type: ADME, cell-based, Canis lupus familiaris, Hepatocyte; conditions: read-out: CLH
In short: (§4)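 Intrinsic clearance obtained from substrate disappearance over time, reported per mg protein (microsomes, S9) or per 10^6 cells (hepatocytes).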

[16] = Half life in mouse liver S9 fraction preincubated for 5 mins followed by NADPH addition measured after 30 mins by LC-MS/MS analysis; assay type: ADME, tissue-based; in short: as §3
Liver [17] = test: Intrinsic clearance in rat liver S9 fraction assessed per mg of protein preincubated for 5 mins followed by NADPH addition measured after 30 mins by LC-MS/MS analysis; assay type: ADME, tissue-based; conditions: s9, 0.5 h
Liver [18] = test: Intrinsic clearance in dog liver S9 fraction assessed per mg of protein preincubated for 5 mins followed by NADPH addition measured after 30 mins by LC-MS/MS analysis; assay type: ADME, tissue-based, Canis lupus familiaris; conditions: s9, 0.5 h; in short: as §4
[19] = Volume of distribution at steady state in BALB/c mouse at 1 mg/kg, iv by LC-MS/MS analysis; assay type: ADME, organism-based; conditions: in vivo, read-out: Vdss
[20] = Tmax in BALB/c mouse at 3 mg/kg, po by LC-MS/MS analysis; assay type: ADME, organism-based; conditions: in vivo
[21] = Half life in BALB/c mouse at 10 mg/kg, po by LC-MS/MS analysis; assay type: ADME, organism-based; conditions: in vivo
[22] = AUC in BALB/c mouse at 30 mg/kg, po by LC-MS/MS analysis; assay type: ADME, organism-based; conditions: in vivo
[23] = Tmax in Sprague-Dawley rat at 10 mg/kg, po by LC-MS/MS analysis; assay type: ADME, organism-based; conditions: in vivo
[24] = Half life in Sprague-Dawley rat at 30 mg/kg, po by LC-MS/MS analysis; assay type: ADME, organism-based; conditions: in vivo
[25] = AUC in Sprague-Dawley rat at 30 mg/kg, po by LC-MS/MS analysis; assay type: ADME, organism-based; conditions: in vivo
Liver [26] = test: Drug uptake in BALB/c mouse liver at 30 mg/kg, po after 8 hrs; assay type: ADME, organism-based; conditions: in vivo
Kidney = test: Drug uptake in BALB/c mouse kidney at 30 mg/kg, po after 8 hrs; assay type: ADME, organism-based; conditions: in vivo
Mus musculus = test: Toxicity in Swiss albino mouse allografted with Swiss mouse EAC assessed as mortality at 70 to 100 mg/kg, po administered for 9 day; assay type: organism-based; conditions: in vivo, 216 h
HCT-116 = test: Antitumor activity against human HCT116 cells xenografted in CD1 nude mouse assessed as tumor growth inhibition at 50 mg/kg, po qd administered on day 10 to 25 post tumor inoculation relative to control; assay type: functional; conditions: HCT-116, po, 240 h, read-out: TGI
Salmonella typhimurium = test: Mutagenicity in Salmonella typhimurium TA1537 at 50 ug/plate in presence of liver S9 fraction by Ames test; assay type: toxicity; conditions: salmonella enterica subsp. enterica serovar typhimurium

CN1CC[C@H](c2c(O)cc(O)c3c(=O)cc(/C=C/c4c(Cl)cccc4Cl)oc23)[C@H](O)C1
inhibition [1]: 90% | inhibition of growth at 10 µM (PC-3): 84% | IC50 (CDK4/Cyclin D3): 22.5 nM | IC50 [2]: 15.5 nM | IC50 [3]: 15.7 nM | inhibition [4]: > 98% | inhibition [5]: > 98% | inhibition [6]: > 98% | inhibition [7]: > 98% | inhibition [8]: > 98% | GI50 (MOLT-4): 500 nM | GI50 (COLO 205): 7000 nM | Activity (MIA PaCa-2): Dose-dependent effect | solubility thermodynamic at 5 h [9]: 2.29 µg/mL (≈ 4.95 µM) | fraction unbound at 5 h, 3 µM [10]: 0.028 | half-life at 100 µM [11]: > 0.5 h | half-life at 100 µM [12]: > 0.5 h | microsomal CLint at 100 µM [13]: < 8.8 µL/min/mg | half-life at 3 µM [14]: 6.27 h | hepatocyte CLint at 3 µM [15]: 12.3 µL/min/1e6 cells | half-life [16]: 1.43 h | CLint (Liver [17]): 45 µL/min/mg | CLint (Liver [18]): 12 µL/min/mg | Vd [19]: 14.1 L/kg | Tmax [20]: 0.37 h | half-life [21]: 3.61 h | AUC [22]: 11.3 µM·h | Tmax [23]: 1.75 h | half-life [24]: 3.23 h | AUC [25]: 15.9 µM·h | Drug uptake (Liver [26]): Active | Drug uptake (Kidney): Active | Activity (Mus musculus): Non-Toxic | inhibition in vivo at 50 mg/kg (HCT-116): 40 to 52% | Activity (Salmonella typhimurium): Non-Toxic
